Results: ChEMBL document CHEMBL1159046, “New thalidomide analogues derived through Sonogashira or Suzuki reactions and their TNF expression inhibition profiles” (Bioorg Med Chem, 2010)
Activity calls are given as the source filed them. The rule behind the calls is not given here.

Columns and labels:
Jurkat [1] = assay: Induction of apoptosis in human Jurkat T cells at 100 uM after 24 hrs by flow cytometry; type: functional
Outline: (§1)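 Jurkat T cells were treated with compound for 24 h, with DMSO-only and untreated controls, then stained with a FITC-labelled substrate for cleaved caspase-3 (NucView-488). The apoptotic fraction was the percentage of cells with increased green fluorescence by flow cytometry. Cell death, taken as reduced size and granularity on FSC/SSC, was measured in parallel. Assays were run in triplicate.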

Jurkat [2] = assay: Induction of apoptosis in human Jurkat T cells at 10 uM after 24 hrs by flow cytometry; type: functional
Outline: (§2)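 Apoptosis in Jurkat T cells after 24 h compound exposure: cells stained with FITC-labelled substrate for cleaved caspase-3 (NucView-488), % cells with increased green fluorescence counted by flow cytometry with positivity gate; solvent (0.1% DMSO) and untreated controls. Triplicate, racemic compounds; three independent experiments.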

Jurkat [3] = assay: Inhibition of NF-kappaB-mediated TNF expression in human Jurkat T cells coexpressing GFP reporter gene at 10 uM by flow cytometry; type: cell-based
Outline: (§3)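 Jurkat cells stably carrying GFP under an NF-κB-responsive human TNF promoter (FRT-Jurkat TNF) were treated with racemic compound (0.1% DMSO final) for 24 h. GFP was read by flow cytometry at 515 nm ([…]), gated on viable FSC/SSC cells. Inhibition is the percentage decrease in GFP versus 0.1% solvent control. Assays were run in triplicate.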

Jurkat [4] = assay: Cytotoxicity against human Jurkat T cells assessed as viable cells at 10 uM after 24 hrs by flow cytometry; type: functional; settings: read-out: Activity
Outline: (§4)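 FRT-Jurkat TNF reporter cells were exposed to compound (racemic, 0.1% DMSO final) for 24 h and analysed by flow cytometry on FSC/SSC. Viable cells were counted as those inside the gate around the main population of solvent-only cells. Viability was confirmed by propidium iodide fluorescence at 570 nm (FL2). Assays were run in triplicate.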

Jurkat [5] = assay: Cytotoxicity against human Jurkat T cells assessed as cell death at 10 uM after 24 hrs by flow cytometry; type: functional
Outline: (§5)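 Jurkat T cells treated 24 h with compound (final DMSO 0.1%); cell death taken as % of cells with reduced size and granularity on flow cytometric forward- vs side-scatter plot, outside gate set on major solvent-only population; viability confirmed by propidium iodide staining (570 nm, FL2). Triplicate, racemic compounds.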

Jurkat [6] = assay: Inhibition of NF-kappaB-mediated TNF expression in human Jurkat T cells coexpressing GFP reporter gene at 100 uM by flow cytometry; type: cell-based; outline: as §3
Jurkat [7] = assay: Cytotoxicity against human Jurkat T cells assessed as cell death at 100 uM after 24 hrs by flow cytometry; type: functional; outline: as §5
Jurkat [8] = assay: Cytotoxicity against human Jurkat T cells assessed as viable cells at 0.1 uM after 24 hrs by flow cytometry; type: functional; settings: read-out: Activity; outline: as §4
Jurkat [9] = assay: Induction of apoptosis in human Jurkat T cells at 0.1 uM after 24 hrs by flow cytometry; type: functional; outline: as §1
Jurkat [10] = assay: Cytotoxicity against human Jurkat T cells assessed as cell death at 0.1 uM after 24 hrs by flow cytometry; type: functional; outline: as §5
PBMC [11] = assay: Inhibition of PMA-induced TNF production in human PBMC at 10 uM by RT-PCR; type: functional, cell-based
Outline: (§6)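 PBMCs from healthy volunteers were freshly isolated, activated, and cultured with compound or DMSO for 2 h. Endogenous TNF mRNA was quantified by reverse transcription and real-time PCR (50 cycles: 95 °C 10 s, 55 °C 15 s, 72 °C 20 s) and normalised to β-actin.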

Jurkat [12] = assay: Induction of apoptosis in human Jurkat T cells at 1 uM after 24 hrs by flow cytometry; type: functional; outline: as §2
Jurkat [13] = assay: Inhibition of NF-kappaB-mediated TNF expression in human Jurkat T cells coexpressing GFP reporter gene at 0.1 uM by flow cytometry; type: cell-based; outline: as §3
Jurkat [14] = assay: Inhibition of NF-kappaB-mediated TNF expression in human Jurkat T cells coexpressing GFP reporter gene at 1 uM by flow cytometry; type: cell-based; outline: as §3
PBMC [15] = assay: Inhibition of PMA-induced TNF production in human PBMC at 1 uM by RT-PCR; type: functional, cell-based; outline: as §6
Jurkat [16] = assay: Cytotoxicity against human Jurkat T cells assessed as viable cells at 1 uM after 24 hrs by flow cytometry; type: functional; settings: read-out: Activity; outline: as §4
PBMC [17] = assay: Cytotoxicity against human PBMC assessed as cell death at 1 to 10 uM; type: cell-based

**Q.** For `CC(C)Oc1ccc(-c2ccc3c(c2)C(=O)N(C2CCC(=O)NC2=O)C3=O)cc1` (racemic), which Activity (Jurkat [1]) is on record?
**A.** 34%

**Q.** What about the Activity (Jurkat [2]) of the same compound?
**A.** 12%

**Q.** And the inhibition (Jurkat [3])?
**A.** 10%

**Q.** What about the viability at 10 µM (Jurkat [4]) of the same compound?
**A.** 90%

**Q.** What about the Activity (Jurkat [5]) of the same compound?
**A.** 14%

**Q.** What about the inhibition (Jurkat [6]) of the same compound?
**A.** 59%

**Q.** And the Activity (Jurkat [7])?
**A.** 51%

**Q.** Which Activity (Jurkat [1]) does the source give for `CC(C)Cc1ccc(-c2cccc3c2C(=O)N(C2CCC(=O)NC2=O)C3=O)cc1` (racemic) here?
**A.** 96%

**Q.** What about the Activity (Jurkat [2]) of the same compound?
**A.** 7%

**Q.** What about the inhibition (Jurkat [3]) of the same compound?
**A.** 7%

**Q.** What about the viability at 10 µM (Jurkat [4]) of the same compound?
**A.** 90%

**Q.** What about the inhibition (Jurkat [6]) of the same compound?
**A.** 86%

**Q.** And the Activity (Jurkat [7])?
**A.** 94%

**Q.** Which results are given for `CC(C)Cc1ccc(-c2ccc3c(c2)C(=O)N(C2CCC(=O)NC2=O)C3=O)cc1` (racemic)?
**A.** Activity (Jurkat [1]): 22%; Activity (Jurkat [2]): 7%; inhibition (Jurkat [3]): 5%; viability at 10 µM (Jurkat [4]): 89%; Activity (Jurkat [5]): 6%; inhibition (Jurkat [6]): 90%; Activity (Jurkat [7]): 21%

**Q.** What does the source list for `CC(C)Oc1ccc(-c2cccc3c2C(=O)N(C2CCC(=O)NC2=O)C3=O)cc1` (racemic)?
**A.** Activity (Jurkat [1]): 30%; Activity (Jurkat [2]): 8%; inhibition (Jurkat [3]): 8%; viability at 10 µM (Jurkat [4]): 90%; inhibition (Jurkat [6]): 47%; Activity (Jurkat [7]): 33%

**Q.** For `O=CC#Cc1ccc2c(c1)C(=O)N(C1CCC(=O)NC1=O)C2=O` (racemic), which viability at 0.1 µM (Jurkat [8]) is on record?
**A.** 96%

**Q.** And the Activity (Jurkat [2])?
**A.** 84%

**Q.** What about the Activity (Jurkat [9]) of the same compound?
**A.** 7%

**Q.** What about the Activity (Jurkat [10]) of the same compound?
**A.** 4%

**Q.** What about the Activity (PBMC [11]) of the same compound?
**A.** Active

**Q.** What about the Activity (Jurkat [12]) of the same compound?
**A.** 7%

**Q.** What about the inhibition (Jurkat [3]) of the same compound?
**A.** 86%

**Q.** And the inhibition (Jurkat [13])?
**A.** 4%

**Q.** And the inhibition (Jurkat [14])?
**A.** 5%

**Q.** And the viability at 10 µM (Jurkat [4])?
**A.** 25%

**Q.** What about the Activity (PBMC [15]) of the same compound?
**A.** Active

**Q.** What about the Activity (Jurkat [5]) of the same compound?
**A.** 86%

**Q.** What about the inhibition (Jurkat [6]) of the same compound?
**A.** 85%

**Q.** What about the viability at 1 µM (Jurkat [16]) of the same compound?
**A.** 95%

**Q.** And the Activity (PBMC [17])?
**A.** Active

**Q.** How did the inhibition (Jurkat [6]) turn out when `CC(=O)c1ccc(-c2ccc3c(c2)C(=O)N(C2CCC(=O)NC2=O)C3=O)cc1` (racemic) was run?
**A.** 26%

**Q.** Which inhibition (Jurkat [6]) does the source give for `CC(=O)c1ccc(-c2cccc3c2C(=O)N(C2CCC(=O)NC2=O)C3=O)cc1` (racemic) here?
**A.** 17%

**Q.** How did the inhibition (Jurkat [6]) turn out when `CC(C)(C)C#Cc1ccc2c(c1)C(=O)N(C1CCC(=O)NC1=O)C2=O` (racemic) was run?
**A.** 19%

**Q.** How did the inhibition (Jurkat [6]) turn out when `CC(C)(C)C#Cc1cccc2c1C(=O)N(C1CCC(=O)NC1=O)C2=O` (racemic) was run?
**A.** 24%

**Q.** For `CC(C)(O)C#Cc1ccc2c(c1)C(=O)N(C1CCC(=O)NC1=O)C2=O` (racemic), which inhibition (Jurkat [6]) is on record?
**A.** 20%

**Q.** With `CC(C)(O)C#Cc1cccc2c1C(=O)N(C1CCC(=O)NC1=O)C2=O` (racemic) as the compound, how does the inhibition (Jurkat [6]) read?
**A.** 6%

**Q.** Which inhibition (Jurkat [6]) does the source give for `CNCC#Cc1ccc2c(c1)C(=O)N(C1CCC(=O)NC1=O)C2=O` (racemic) here?
**A.** 10%

**Q.** `Cc1ccc(-c2ccc3c(c2)C(=O)N(C2CCC(=O)NC2=O)C3=O)cc1` (racemic) was tested. Which inhibition (Jurkat [6]) did it give?
**A.** 14%

**Q.** Which inhibition (Jurkat [6]) does the source give for `Cc1ccc(-c2cccc3c2C(=O)N(C2CCC(=O)NC2=O)C3=O)cc1` (racemic) here?
**A.** 10%

**Q.** Which inhibition (Jurkat [6]) does the source give for `N#CCCCC#Cc1ccc2c(c1)C(=O)N(C1CCC(=O)NC1=O)C2=O` (racemic) here?
**A.** 12%

**Q.** `N#CCCCC#Cc1cccc2c1C(=O)N(C1CCC(=O)NC1=O)C2=O` (racemic) was tested. Which inhibition (Jurkat [6]) did it give?
**A.** 9%

**Q.** With `NC(=O)c1ccc(-c2ccc3c(c2)C(=O)N(C2CCC(=O)NC2=O)C3=O)cc1` (racemic) as the compound, how does the inhibition (Jurkat [6]) read?
**A.** 10%

**Q.** `NC(=O)c1ccc(-c2cccc3c2C(=O)N(C2CCC(=O)NC2=O)C3=O)cc1` (racemic) was tested. Which inhibition (Jurkat [6]) did it give?
**A.** 14%

**Q.** How did the inhibition (Jurkat [6]) turn out when `O=C1CCC(N2C(=O)c3ccc(-c4ccc(O)cc4)cc3C2=O)C(=O)N1` (racemic) was run?
**A.** 11%

**Q.** Which inhibition (Jurkat [6]) does the source give for `O=C1CCC(N2C(=O)c3ccc(-c4ccccc4)cc3C2=O)C(=O)N1` (racemic) here?
**A.** 12%

**Q.** How did the inhibition (Jurkat [6]) turn out when `O=C1CCC(N2C(=O)c3ccc(C#CCO)cc3C2=O)C(=O)N1` (racemic) was run?
**A.** 10%

**Q.** For `O=C1CCC(N2C(=O)c3ccc(C#Cc4ccccc4)cc3C2=O)C(=O)N1` (racemic), which inhibition (Jurkat [6]) is on record?
**A.** 6%

**Q.** How did the inhibition (Jurkat [6]) turn out when `O=C1CCC(N2C(=O)c3cccc(-c4ccc(O)cc4)c3C2=O)C(=O)N1` (racemic) was run?
**A.** 19%

**Q.** How did the inhibition (Jurkat [6]) turn out when `O=C1CCC(N2C(=O)c3cccc(-c4ccccc4)c3C2=O)C(=O)N1` (racemic) was run?
**A.** 14%

**Q.** For `O=C1CCC(N2C(=O)c3cccc(C#CCO)c3C2=O)C(=O)N1` (racemic), which inhibition (Jurkat [6]) is on record?
**A.** 7%

**Q.** For `O=C1CCC(N2C(=O)c3cccc(C#Cc4ccccc4)c3C2=O)C(=O)N1` (racemic), which inhibition (Jurkat [6]) is on record?
**A.** 13%

**Q.** What does the source list for `O=C1CCC(N2C(=O)c3ccccc3C2=O)C(=O)N1` (racemic) [THALIDOMIDE]?
**A.** Activity (Jurkat [1]): 9%; Activity (Jurkat [2]): 7%; inhibition (Jurkat [3]): 4%; Activity (Jurkat [5]): 6%; inhibition (Jurkat [6]): 6%
